High-throughput results as filed in PubChem BioAssay.
CHO parental Ca – ATP-evoked calcium signal inhibitors, parental CHO, primary screen, counter-screen for OX1R antagonist project, cell-based, fluorescence, Fluo-8 calcium dye | parental CHO-K1, ATP-induced calcium, Fluo-8 fluorescence | inhibition, % at 5.6 µM | hit rate 0.63% among 330,000 | AID 463079, 2010;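 active = inhibition above that plate's mean sample inhibition plus 3 SD, cut at about 26% in these data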;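 note: 0% = ATP-challenged DMSO wells and 100% = DMSO wells without ATP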
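Test system: parental CHO cells; detection: calcium-sensitive Fluo-8 fluorescence; evaluation: percent inhibition of calcium signal; also added: ATP as calcium-mobilizing challenge; repeats: one well per compound; control set: ATP-challenged DMSO wells low, unchallenged DMSO wells high; compound: single nominal dose of 5.6 µM per compound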
OX1R antag-1 – OX1R (HCRTR1) antagonists, primary screen, fluorescence, CHO/OX1R cells, Fluo-8 calcium, orexin A. Orexin/Hypocretin receptor type 1 (Homo sapiens), O43613. Fluo-8 calcium fluorescence. inhibition, % at 5 µM. hit rate 0.43% among 330,000. AID 434989, 2010;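 active = inhibition above its plate's threshold, mean inhibition of all tested compounds on the plate plus 3 SD, cut at about 37% in these data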;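 note: 0% = orexin A challenge wells and 100% = SB-334867-A antagonist wells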
Target sequence (O43613 whole entry, looked up): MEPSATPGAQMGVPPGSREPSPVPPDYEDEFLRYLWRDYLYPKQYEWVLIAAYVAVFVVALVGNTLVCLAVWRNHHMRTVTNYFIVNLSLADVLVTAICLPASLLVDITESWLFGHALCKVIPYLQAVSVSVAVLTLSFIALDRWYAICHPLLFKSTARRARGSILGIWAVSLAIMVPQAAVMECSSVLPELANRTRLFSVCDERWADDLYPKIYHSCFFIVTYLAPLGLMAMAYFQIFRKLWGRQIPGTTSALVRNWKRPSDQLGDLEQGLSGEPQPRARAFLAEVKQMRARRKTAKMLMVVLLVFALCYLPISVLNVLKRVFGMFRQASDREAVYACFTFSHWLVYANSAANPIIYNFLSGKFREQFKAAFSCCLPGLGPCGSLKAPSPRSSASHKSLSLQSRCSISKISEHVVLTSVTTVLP
TAAR1 antag – human TAAR1 antagonists, primary screen, Fluo-8 calcium fluorescence, CHO RD-HGA16 cells | inhibition, % at 3 µM | AID 624466, 2012 | Trace amine-associated receptor 1 (Homo sapiens), Q96RJ0 | hit rate 1.5% among 360,000 | antagonist;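 active = inhibition above a per-plate cutoff, the mean inhibition of test compounds on that plate plus 3 SD, cut at about 49% in these data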;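 note: 0% = DMSO plus EC80 beta-PEA response and 100% = DMSO alone without agonist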
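Test system: hTAAR1-expressing CHO RD-HGA16 cells, Gα16-coupled; Probe or stimulus: EC80 β-phenethylamine stimulus; Compound dosing: single nominal final test compound concentration of 3 µM; Timing: 140 s kinetic read after compound, 140 s after agonist; Signal: Fluo-8 calcium-sensitive fluorescence; Measure: % inhibition of agonist calcium response; Controls: DMSO and EC80 PEA controls.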
OX1R antag-2 – antagonists of human orexin 1 receptor (OX1R); hit rate 1.8% among 330,000; Orexin/Hypocretin receptor type 1 (Homo sapiens), O43613; OX1R-expressing cells, FRET antagonist read-out; inhibition, % at 6.6 µM; in the data active = inhibition mostly above about 38%, no sharp cut-off; inactive = mostly below about 40%;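 note: 0% = agonist challenge alone and 100% = reference antagonist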
TAAR1 agonist – human TAAR1 agonists, primary screen, Fluo-8 calcium fluorescence, CHO RD-HGA16 cells; Trace amine-associated receptor 1 (Homo sapiens), Q96RJ0; vehicle wells 0%, saturating PEA agonist 100%; activation, % at 3 µM; hit rate 0.99% among 360,000; AID 624467, 2012;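 active = activation above the mean activation of all test compounds in the run plus 3 SD, cut at about 38% in these data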
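Test system: RD-HGA16 (CHO) cells co-expressing Gα16 and hTAAR1 / Benchmarks: DMSO vehicle as 0%, PEA at EC100 as 100% / Repeats: no replicates (n 1) / Measure: % activation from peak over basal fluorescence ratio, DMSO-to-PEA scaled / Timing: 17-24 h plating, Fluo-8 75 min 37 °C, 30 min RT / Technique: kinetic Fluo-8 calcium fluorescence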
GPR7 antag – GPR7 receptor antagonists, primary screen, cell-based, fluorescence, single concentration; AID 1861, 2009; Neuropeptides B/W receptor type 1 (Homo sapiens), P48145; inhibition, % at 4.4 µM; GPR7-expressing cells, fluorescence antagonist assay; hit rate 1.1% among 290,000; in the data active = inhibition above about 16%, passing the limit was not always enough;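 note: cells stimulated with the agonist NPW; 0% = agonist with vehicle and 100% = vehicle without agonist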
Target sequence (P48145 whole entry, looked up): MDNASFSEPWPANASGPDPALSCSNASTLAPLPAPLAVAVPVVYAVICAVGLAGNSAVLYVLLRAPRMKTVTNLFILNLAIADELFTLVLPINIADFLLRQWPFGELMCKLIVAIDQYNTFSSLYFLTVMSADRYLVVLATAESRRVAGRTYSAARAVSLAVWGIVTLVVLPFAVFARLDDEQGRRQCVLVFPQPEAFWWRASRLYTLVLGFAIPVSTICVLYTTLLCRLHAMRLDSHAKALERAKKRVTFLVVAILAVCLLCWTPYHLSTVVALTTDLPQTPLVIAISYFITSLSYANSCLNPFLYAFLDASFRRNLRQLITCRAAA
OX1R Ca confirm – OX1R (HCRTR1) antagonists, confirmation, fluorescence, CHO/OX1R cells, Fluo-8 calcium, orexin A; inhibition, % at 5 µM; AID 492963, 2010; shares compounds with OX1R antag-1; orexin A calcium Fluo-8 fluorescence; hit rate 38% among 1,100; in the data active = inhibition above about 29%;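 note: 0% = agonist challenge alone and 100% = reference antagonist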
CHO Ca counter – ATP-evoked calcium inhibition in parental CHO, counter-screen for OX1R antagonist project, cell-based, fluorescence, CHO-K1, triplicate; shares compounds with OX1R antag-1; ATP-induced calcium, Fluo-8 fluorescence; inhibition, % at 5.6 µM; hit rate 9.3% among 1,100;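 active = inhibition above a per-plate limit, the mean inhibition of that plate's test compounds plus 3 SD, cut at about 25% in these data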;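 note: 0% = ATP challenge with DMSO and 100% = DMSO without ATP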
* marks the source's active call; other numbers are inactive results; . = not tested or not shown. A selection: hits, their analogues and other compounds. The true share with any hit is near 4.5%.

SMILES | CHO parental Ca | OX1R antag-1 | TAAR1 antag | OX1R antag-2 | TAAR1 agonist | GPR7 antag | OX1R Ca confirm | CHO Ca counter
O=C(O)C1CCCCC1C(=O)NCc1ccccc1 (stereo unspecified) | -1 | -8 | -11 | 5 | 4 | 4 | . | .
Cc1ccccc1NC(=O)C1CCN(S(=O)(=O)c2ccc3c(c2)NC(=O)C(C)S3)CC1 (stereo unspecified) | -28 | -36 | 1 | 17 | 2 | -5 | . | .
COCCNC(=S)N(C)[C@H]1C[C@H]2c3[nH]c4c(-c5ccccc5)cccc4c3CCN2C[C@H]1[C@H](C)O | . | . | -6 | . | 3 | . | . | .
Cc1cc(C)c(OCCNCc2ccccc2)c(C)c1 | -18 | -21 | 0 | -9 | 10 | -6 | . | .
COc1ccc2c(c1)CC(N1CCN(C)CC1)c1cc(OC)ccc1S2 (stereo unspecified) | 19 | 45* | 1 | 16 | 17 | . | 21 | 11
COc1cccc(C2NC(=S)N(Cc3ccc(Br)cc3)C(C)=C2C(C)=O)c1 (stereo unspecified) | . | . | 19 | . | 1 | . | . | .
Cc1ccc(-c2ccc(CN3C(C)C(=O)N(Cc4cn(CCC5OCCO5)nn4)CCS3(=O)=O)cc2)cc1 (stereo unspecified) | . | . | -1 | . | 7 | . | . | .
COc1ccc(C(=O)Nc2ccc(Cl)c(S(=O)(=O)Nc3ccccc3OC)c2)cc1 | -3 | 32 | 41 | 30 | 5 | 14 | 15 | 3
COC(=O)c1cc2c(c3c4ccccc4n(S(=O)(=O)c4ccc(OC)cc4)c13)C(=O)N(Cc1ccco1)C2 | . | . | -27 | . | 0 | . | . | .
COC(=O)C1=C(C)N(C)C(=NCc2ccc(C(F)(F)F)cc2)NC1c1cccc(Cl)c1 (stereo unspecified) | . | . | 30 | . | 25 | . | . | .
COC(=O)[C@@]12C[C@@H](CC(=O)NCCC(C)C)C(=O)N(CCc3ccc(OC)c(OC)c3)C1=CCC(C)(C)C2 | . | . | -7 | . | 3 | . | . | .
c1ccc(Cn2nnnc2C(c2cccs2)N2CCCCCC2)cc1 (stereo unspecified) | 4 | 38 | 48 | 9 | 18 | -10 | -15 | -13
N#Cc1c(Nc2ccccc2)sc(C(=O)c2ccc(F)cc2)c1N | -1 | -17 | 1 | 19 | 0 | -9 | . | .
COc1cccc(CNC(=O)c2cccc(S(=O)(=O)N3CCN(c4ccc(F)cc4)CC3)c2)c1 | 12 | 24 | 26 | 22 | 21 | . | 26 | 3
CCOC(=O)C1(C(=O)OCC)N=C(c2ccccc2)C=C1c1ccccc1 | . | . | -4 | . | -1 | . | . | .
CNC(=S)N(C1=NCC(c2ccc([N+](=O)[O-])cc2)S1)c1ccccc1 (stereo unspecified) | 12 | 20 | -8 | 30 | -1 | 2 | -13 | -11
O=S(=O)(NCc1ccccc1)c1ccc(NC(=S)NCc2ccco2)cc1 | 13 | 30 | 53* | -6 | 41* | -3 | 40* | 22
CCOc1ccccc1NC(=O)CN(c1nccs1)S(=O)(=O)c1ccc(N)cc1 | -18 | 28 | 5 | 72 | 2 | -1 | 30* | -15
NS(=O)(=O)c1cccc(NC(=O)COC(=O)c2ccccc2C(=O)c2ccccc2)c1 | -9 | -15 | -8 | 5 | 0 | . | . | .
COc1ccc(CCn2cnn3c(=O)c4ccccc4nc3c2=O)cc1OC | . | . | 1 | . | 3 | . | . | .
O=C(CCN1C(=O)/C(=C/c2ccccc2)SC1=S)NNC(=O)c1cccnc1 | 16 | 46* | 60* | 45 | 11 | -2 | 47* | 69*
Cc1ccccc1Nc1nc(N)nc(COC(=O)c2ccco2)n1 | -11 | -4 | 1 | 6 | 4 | . | . | .
COc1cccc(-c2csc(N3CCN(C(=O)Nc4ccc(Cl)cc4)CC3)n2)c1 | 7 | 32 | 58* | 30 | 10 | 5 | 16 | 7
NC(=O)c1nc(C(=O)N2CCN(c3ccccc3)CC2)c2ccccc2n1 | -12 | -2 | 9 | 7 | 17 | . | . | .
Nc1ccc(NC(=O)CCN2CCOCC2)cc1 | . | . | -4 | . | 0 | -5 | . | .
SMILES | CHO parental Ca | OX1R antag-1 | TAAR1 antag | OX1R antag-2 | TAAR1 agonist | GPR7 antag | OX1R Ca confirm | CHO Ca counter
COc1ccc(OC)c(S(=O)(=O)NCC2CCN(C(=O)C(=O)c3cc4ccccc4o3)CC2)c1 | . | . | 0 | . | 2 | . | . | .
Cc1ccn2c(NCc3ccccc3)c(-c3cccc(SC4CCCCC4)c3)nc2c1 | 15 | 56 | 48 | 32 | 4 | . | 18 | -4
Cc1noc(C)c1COc1ccc(C(=O)OCC(=O)N2CC(=O)Nc3ccccc32)cc1 | -2 | 82* | 5 | 35 | 9 | -5 | 76* | -7
CCNC(=O)CSc1nnc(-c2cccc(S(=O)(=O)N(CC)CC)c2)n1CCc1ccccc1 | -20 | -10 | 1 | 10 | 10 | 3 | . | .
Fc1cccc2sc(Nc3nc4ccccc4s3)nc12 | -2 | 36* | 5 | 28 | 0 | -6 | 51* | 14
COc1cc2c(cc1OC)CN(C(=O)Cn1ccccc1=O)CC2 | -3 | 51* | . | 8 | . | 0 | 1 | -1
CC(C)(C)OC(=O)N1CCC[C@@H]1C(=O)N1CCC[C@H]1C(=O)NCc1ccccc1 | . | . | -15 | . | 1 | . | . | .
Cn1c(CCCOc2ccc(Cl)cc2Cl)nnc1SCC(=O)Nc1nccs1 | 3 | 38 | 6 | 14 | 12 | -4 | 7 | -5
CC(Oc1ccc2c3c(c(=O)oc2c1)CCCC3)C(=O)NCc1ccccn1 (stereo unspecified) | -26 | 54* | 1 | 20 | 0 | -8 | -11 | -14
COc1cccc(N(C(=O)c2snc(C(N)=O)c2N)C(C(=O)NCC2CCCO2)c2cccs2)c1 (stereo unspecified) | -17 | -31 | 16 | 5 | 0 | 3 | . | .
CCC(C)(C)n1nnnc1CN(Cc1cccs1)Cc1cc2cc(OC)ccc2[nH]c1=O | -39 | -26 | 43 | 28 | 31 | . | . | .
C[C@@H]1CN([C@@H](C)CO)C(=O)CCCn2cc(nn2)CO[C@H]1CN(C)C(=O)Nc1ccc(C(F)(F)F)cc1 | . | . | 6 | . | 4 | . | . | .
COCCn1c(C)cc(C(=O)CSc2nc(C)cc(C)c2C#N)c1C | 10 | -1 | 17 | 27 | 6 | -12 | . | .
COC(=O)c1cc2c(c3c4ccccc4n(S(=O)(=O)c4ccccc4)c13)C(=O)N(Cc1ccc(N(C)C)cc1)C2 | . | . | -26 | . | -2 | . | . | .
